Measured values published in ChEMBL document CHEMBL5058577, “EUbOPEN Chemogenomics Library 2 (Multiplex)” (2022).

Test system: U2OS
Assay: Multiplex assay against U2OS
Assay type: toxicity, cell-based
Details: human
Procedure, shortened: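 Cells were classed with CellPathfinder machine-learning gating, first as Hoechst high-intensity objects or normal cells, then (normal cells) as healthy, pyknosed or fragmented nuclei, and finally (pyknosed cells) as mitotic or apoptotic. Staining of live cells at seeding used Hoechst33342, BioTracker Green Microtubule Cytoskeleton Dye, MitoTracker Red and Annexin V Alexa Fluor 680, with imaging on a CQ1 microscope at 37°C and 5% CO2 after compound addition. Tubulin, mitochondrial-mass and membrane-permeability phenotypes are per cents of healthy-nucleus cells.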

[1] = 12 h, 1 µM, compound concentration 1 uM, replicate 1
[2] = 12 h, 1 µM, compound concentration 1 uM, replicate 2
[3] = 12 h, 10 µM, compound concentration 10 uM, replicate 1
[4] = 12 h, 10 µM, compound concentration 10 uM, replicate 2
[5] = 24 h, 1 µM, compound concentration 1 uM, replicate 1
[6] = 24 h, 1 µM, compound concentration 1 uM, replicate 2
[7] = 24 h, 10 µM, compound concentration 10 uM, replicate 1
[8] = 24 h, 10 µM, compound concentration 10 uM, replicate 2
[9] = 48 h, 1 µM, compound concentration 1 uM, replicate 1
[10] = 48 h, 1 µM, compound concentration 1 uM, replicate 2
[11] = 48 h, 10 µM, compound concentration 10 uM, replicate 1
[12] = 48 h, 10 µM, compound concentration 10 uM, replicate 2

CN1CCN2c3ccccc3Cc3ccccc3C2C1.Cl (stereo not drawn) [MIANSERIN HYDROCHLORIDE]
Population Apoptotic (%) [1]: 91% | Population Fragmented Nuclei (%) [1]: 35% | Population Healthy Nuclei (%) [1]: 56% | Population Hoechst High Intensity Objects (%) [1]: 3% | Population Membrane Permeable-Phenotype (%) [1]: 7% | Population Mitochondria Different-Phenotype (%) [1]: 4% | Population Mitotic Cells (%) [1]: 8% | Population Normal (%) [1]: 96% | Population Pyknosed Nuclei (%) [1]: 7% | Population Tubulin-Different-Phenotype (%) [1]: 5% | Total Cell Count [1]: 162 | Population Apoptotic (%) [2]: 83% | Population Fragmented Nuclei (%) [2]: 16% | Population Healthy Nuclei (%) [2]: 77% | Population Hoechst High Intensity Objects (%) [2]: 1% | Population Membrane Permeable-Phenotype (%) [2]: 3% | Population Mitochondria Different-Phenotype (%) [2]: 3% | Population Mitotic Cells (%) [2]: 16% | Population Normal (%) [2]: 98% | Population Pyknosed Nuclei (%) [2]: 5% | Population Tubulin-Different-Phenotype (%) [2]: 2% | Total Cell Count [2]: 109 | Population Apoptotic (%) [3]: 78% | Population Fragmented Nuclei (%) [3]: 23% | Population Healthy Nuclei (%) [3]: 68% | Population Hoechst High Intensity Objects (%) [3]: 2% | Population Membrane Permeable-Phenotype (%) [3]: 7% | Population Mitochondria Different-Phenotype (%) [3]: 3% | Population Mitotic Cells (%) [3]: 21% | Population Normal (%) [3]: 97% | Population Pyknosed Nuclei (%) [3]: 8% | Population Tubulin-Different-Phenotype (%) [3]: 4% | Total Cell Count [3]: 277 | Population Apoptotic (%) [4]: 86% | Population Fragmented Nuclei (%) [4]: 12% | Population Healthy Nuclei (%) [4]: 77% | Population Hoechst High Intensity Objects (%) [4]: 1% | Population Membrane Permeable-Phenotype (%) [4]: 1% | Population Mitochondria Different-Phenotype (%) [4]: 2% | Population Mitotic Cells (%) [4]: 13% | Population Normal (%) [4]: 98% | Population Pyknosed Nuclei (%) [4]: 10% | Population Tubulin-Different-Phenotype (%) [4]: 0% | Total Cell Count [4]: 152 | Population Apoptotic (%) [5]: 88% | Population Fragmented Nuclei (%) [5]: 34% | Population Healthy Nuclei (%) [5]: 56% | Population Hoechst High Intensity Objects (%) [5]: 1% | Population Membrane Permeable-Phenotype (%) [5]: 6% | Population Mitochondria Different-Phenotype (%) [5]: 1% | Population Mitotic Cells (%) [5]: 11% | Population Normal (%) [5]: 98% | Population Pyknosed Nuclei (%) [5]: 8% | Population Tubulin-Different-Phenotype (%) [5]: 4% | Total Cell Count [5]: 197 | Population Apoptotic (%) [6]: 75% | Population Fragmented Nuclei (%) [6]: 23% | Population Healthy Nuclei (%) [6]: 70% | Population Hoechst High Intensity Objects (%) [6]: 2% | Population Membrane Permeable-Phenotype (%) [6]: 4% | Population Mitochondria Different-Phenotype (%) [6]: 3% | Population Mitotic Cells (%) [6]: 25% | Population Normal (%) [6]: 97% | Population Pyknosed Nuclei (%) [6]: 5% | Population Tubulin-Different-Phenotype (%) [6]: 3% | Total Cell Count [6]: 142 | Population Apoptotic (%) [7]: 69% | Population Fragmented Nuclei (%) [7]: 21% | Population Healthy Nuclei (%) [7]: 68% | Population Hoechst High Intensity Objects (%) [7]: 1% | Population Membrane Permeable-Phenotype (%) [7]: 9% | Population Mitochondria Different-Phenotype (%) [7]: 2% | Population Mitotic Cells (%) [7]: 30% | Population Normal (%) [7]: 98% | Population Pyknosed Nuclei (%) [7]: 10% | Population Tubulin-Different-Phenotype (%) [7]: 2% | Total Cell Count [7]: 319 | Population Apoptotic (%) [8]: 93% | Population Fragmented Nuclei (%) [8]: 13% | Population Healthy Nuclei (%) [8]: 77% | Population Hoechst High Intensity Objects (%) [8]: 2% | Population Membrane Permeable-Phenotype (%) [8]: 7% | Population Mitochondria Different-Phenotype (%) [8]: 3% | Population Mitotic Cells (%) [8]: 6% | Population Normal (%) [8]: 97% | Population Pyknosed Nuclei (%) [8]: 8% | Total Cell Count [8]: 183 | Population Apoptotic (%) [9]: 78% | Population Fragmented Nuclei (%) [9]: 28% | Population Healthy Nuclei (%) [9]: 65% | Population Hoechst High Intensity Objects (%) [9]: 2% | Population Membrane Permeable-Phenotype (%) [9]: 5% | Population Mitochondria Different-Phenotype (%) [9]: 2% | Population Mitotic Cells (%) [9]: 21% | Population Normal (%) [9]: 97% | Population Pyknosed Nuclei (%) [9]: 5% | Population Tubulin-Different-Phenotype (%) [9]: 4% | Total Cell Count [9]: 269 | Population Fragmented Nuclei (%) [10]: 19% | Population Healthy Nuclei (%) [10]: 71% | Population Hoechst High Intensity Objects (%) [10]: 1% | Population Membrane Permeable-Phenotype (%) [10]: 4% | Population Mitochondria Different-Phenotype (%) [10]: 3% | Population Normal (%) [10]: 98% | Population Pyknosed Nuclei (%) [10]: 9% | Population Tubulin-Different-Phenotype (%) [10]: 2% | Total Cell Count [10]: 206 | Population Apoptotic (%) [11]: 91% | Population Fragmented Nuclei (%) [11]: 18% | Population Healthy Nuclei (%) [11]: 71% | Population Hoechst High Intensity Objects (%) [11]: 4% | Population Membrane Permeable-Phenotype (%) [11]: 4% | Population Mitochondria Different-Phenotype (%) [11]: 2% | Population Mitotic Cells (%) [11]: 8% | Population Normal (%) [11]: 95% | Population Pyknosed Nuclei (%) [11]: 9% | Population Tubulin-Different-Phenotype (%) [11]: 1% | Total Cell Count [11]: 397 | Population Apoptotic (%) [12]: 87% | Population Fragmented Nuclei (%) [12]: 15% | Population Healthy Nuclei (%) [12]: 73% | Population Hoechst High Intensity Objects (%) [12]: 2% | Population Mitochondria Different-Phenotype (%) [12]: 3% | Population Mitotic Cells (%) [12]: 12% | Population Normal (%) [12]: 97% | Population Pyknosed Nuclei (%) [12]: 11% | Population Tubulin-Different-Phenotype (%) [12]: 2% | Total Cell Count [12]: 285
